Laboratory results taken from ChEMBL document CHEMBL3244154, “Synthesis of 1-deaza-6-thioguanosine and 1-deaza-6-(methylthio)guanosine” (1978).
Converted amounts (≈) assume the structure as drawn. The source made the active and inactive calls. The rule behind the calls is not given here.

Assays:
KB [1] = experiment: Cytotoxicity against human KB cells; assay type: functional; settings: read-out: ED50 (the source's name)
Method in brief: (§1)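 Growth inhibition of cultured cells. Activity is expressed as ED50 in μg/mL.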

[2] = Cytotoxicity against human Hep2 cells; assay type: functional; settings: HEp-2, read-out: ED50 (the source's name); method in brief: as §1
L1210 [3] = experiment: Antitumor activity against mouse L1210 cells assessed as increase in life span administered from day 1 to day 9 relative to control; assay type: functional; parameters: concentration or dose not given beside the values
Method in brief: (§2)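 In vivo assay in mice bearing leukemia L1210, dosed on days 1–9. Read-out is percent increase in life span of treated leukemic mice over untreated leukemic controls.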

L1210 [4] = experiment: Antitumor activity against mouse L1210 cells assessed as increase in life span at 33 mg/kg administered from day 1 to day 9 relative to control; assay type: functional; method in brief: as §2
L1210 [5] = experiment: Antitumor activity against mouse L1210 cells assessed as increase in life span at 14 to 75 mg/kg administered from day 1 to day 9 relative to control; assay type: functional, organism-based
KB [6] = experiment: Cytotoxicity against human KB cells in presence of 5-amino-1H-imidazole-4-carboxamide; assay type: functional, cell-based
HEp-2 = experiment: Cytotoxicity against human Hep2 cells in presence of 5-amino-1H-imidazole-4-carboxamide; assay type: functional, cell-based

Compound | EC50 (KB [1]) [µg/mL] | EC50 [2] [µg/mL] | Activity (L1210 [3]) [%] | Activity (L1210 [4]) [%] | Activity (L1210 [5]) | Activity (KB [6]) | Activity (HEp-2)
CSc1cc(NC(C)=O)nc2[nH]cnc12 | > 22 | > 22 | <15 |  |  |  | 
Nc1cc(S)c2ncn([C@@H]3O[C@H](CO)[C@@H](O)[C@H]3O)c2n1 | > 22 | > 22 | <15 |  |  |  | 
Cc1ccc(S(=O)(=O)/N=c2\cc(Cl)c3ncn4c3n2C[C@H]2O[C@@H]4[C@@H]3OC(C)(C)O[C@@H]32)cc1 | > 22 | > 22 | <15 |  |  |  | 
Nc1cc(Cl)c2ncn([C@@H]3O[C@H](CO)[C@@H](O)[C@H]3O)c2n1 | > 22 | > 22 | <15 |  |  |  | 
Nc1cc(Cl)c2nc[nH]c2n1 | 1 (≈ 5.93 µM) | 0.3 (≈ 1.78 µM) |  | 79 | Active | Active | Active
CSc1cc(N)nc2[nH]cnc12 | > 22 | > 22 | <15 |  |  |  | 
CSc1cc(N)nc2c1ncn2[C@@H]1O[C@H](CO)[C@@H](O)[C@H]1O | > 22 | > 22 | <15 |  |  |  | 
CC(=O)Nc1cc(Cl)c2nc[nH]c2n1 | > 22 | > 22 | <15 |  |  |  | 
